These results are taken from paper PMC10915268 (Parasites, Hosts and Diseases, 2024).

For data set [1], the system named is P. falciparum K1 (CQ-resistant strain). In words: In vitro antimalarial activity, P. falciparum K1. Type of data set: cell-based, Plasmodium falciparum. The following applies: for K1 Relative SI: selective index (CC50/IC50), relative to SKM13-2HCl = 1.
Data set [2] relates to P. falciparum 3D7 (CQ-sensitive strain). In words: In vitro antimalarial activity, P. falciparum 3D7. The following applies: for 3D7 Relative SI: selective index (CC50/IC50), relative to SKM13-2HCl = 1. It is filed as cell-based, Plasmodium falciparum.
The test system of the next data set is P. berghei NK65. In words: 4-day suppressive test in P. berghei NK65-infected ICR mice. Type of data set: in vivo, Plasmodium berghei (ICR mice). A digest of the protocol:
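6-week-old ICR-1 mice were inoculated on day 0 with 107 blood-stage P. berghei NK65. The test compound was given i.v. at 10, 20 or 30 mg/kg once daily for 4 days. Body weight, survival and blood parasites were recorded daily for 2 weeks. At 8 dpi mice were euthanized and livers and spleens harvested.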

Data set [3] is described as follows: Solubility in deionized water. Type of data set: physicochemical. The conditions noted are these: saturated aqueous solution, HPLC UV 342 nm. A digest of the protocol: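 Saturated solutions of the test compound salt were made in deionized water and measured by UHPLC with UV detection at 342 nm. 1% TFA in water was added to the solvent to keep the salt form. Standards at 5 concentrations gave a linear regression, from which solubility was calculated.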

The subject of another data set is Vero cells. In words: Cytotoxicity test using the MTT assay. The conditions noted are these: read-out: Vero CC50, 2-day compound exposure. It is filed as cell-based. In short, it runs like this: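 Vero cells were seeded at 104 per well in DMEM with 10% FBS. 12 h later, serial concentrations of test compound were added for 2 days at 37°C, 5% CO2. MTT was then added for 2 h and absorbance read at 490 nm. CC50 was derived from percentage growth inhibition. Run in triplicate, mean±SD.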
For orientation: Tetrazolium assays rely on reduction of a dye to a coloured formazan, in cell work by metabolically active cells.

Data set [4] can be described thus: In vivo PK assessment in mice. The arrangement: species or system ICR mice. The conditions noted are these: oral, 5 mg/kg single dose. A digest of the protocol: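 Healthy female 7-week-old ICR mice (about 30 g), kept under specific pathogen-free conditions, three per group. Each got a single oral dose of test compound at 5 mg/kg. Blood was drawn at various times and plasma stored at −80°C. Levels were measured by LC–MS/MS with calibration and QC standards. Kinetic parameters came from regression of plasma concentration versus time.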

Data set [5] is described as follows: Turbidity of 1 mM drug in cell culture media. The following applies: 1 mM dissolved in cell culture media (DMEM). It is filed as physicochemical.
The mark [6] stands for this setting: 10 mg/kg i.v. once daily for 4 days.
The mark [7] stands for this setting: 20 mg/kg, organs collected 8 dpi.

Take `CCN(CC)CCCC(C)Nc1ccnc2cc(Cl)ccc12` (centres unmarked) [CQ, Chloroquine]: the “K1 Relative SI” value in data set [1] worked out at 3.5. Besides, the “3D7 Relative SI” value in data set [2] turned out to be 6.0. Besides, the parasitemia entry in the data set with P. berghei NK65 (setting [6]) is given as “significantly reduced parasite density”.
As to `CN(C)CCNC(=O)/C=C/[C@H](Cc1ccccc1)Nc1ccnc2cc(Cl)ccc12` [SKM13-2HCl], the IC50 stood at 366 ± 19.8 nM in data set [1] (read-out: K1 IC50, P. falciparum K1, synchronized parasites) and 53.1 ± 10 nM in data set [2] (read-out: 3D7 IC50, P. falciparum 3D7, synchronized parasites). Further, the “K1 Relative SI” value in data set [1] stood at 1. Also, the “3D7 Relative SI” value in data set [2] is 1.0. Moreover, the results for the parasitemia entry in the data set with P. berghei NK65 (setting [6]), in the data set with P. berghei NK65 (20 mg/kg i.v. once daily for 4 days) and in the data set with P. berghei NK65 (30 mg/kg i.v. once daily for 4 days) were “increased parasitemia”, “effectively suppressed parasitemia” and “effectively suppressed parasitemia”, respectively. Besides, the body weight result in the data set with P. berghei NK65 (10 mg/kg i.v. once daily for 4 days, infected mice) is “not observed”. For the same compound, in the data set on P. berghei NK65 (setting [7]), the liver pigmentation result was “decreased liver pigmentation”. Besides, the spleen size result in the data set with P. berghei NK65 (setting [7]) is on record as “same size as those of the normal or CQ-treated groups”. For the same compound, the “curative effect (survival)” value in the data set with P. berghei NK65 (30 mg/kg once daily, 6 dpi) was “complete curative effect”. Further, the “solubility in deionized water” value in data set [3] amounted to 850.8 mg/mL. Further, the cytotoxic concentration (CC50) with Vero cells came out at 55200 ± 1100 nM. Further, the “Tmax_h, time to peak concentration” value in data set [4] was determined as 15 min. Further, the “elimination half-life (t1/2)” value in data set [4] (comparison of both drugs) is listed as “similar”. The “Cmax/AUC higher than that of SAM13-2HCl” value in data set [4] (versus SAM13-2HCl) is 2 fold. In addition, the turbidity result in data set [5] is “transparent”.

By IC50 is commonly meant the point on the concentration scale where inhibition reaches its midpoint. What is called CC50 is the concentration that lowers cell viability or growth by half.
